TRPC4 act: opens the mouse TRPC4 cation channel; Q9QUQ5; HEK293 TRPC4beta/mu-opioid, Fluo4 calcium fluorescence; hits give high values; B-score at 10 µM; 310,000 compounds, 0.49% hits; AID 2237;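 active = B-score above 5 SD of library B-scores, and initial fluorescence ratio not above library mean plus 5 SD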;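 note: positive B-score marks a calcium rise read as TRPC4 activation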
Target sequence (Q9QUQ5 whole entry, looked up): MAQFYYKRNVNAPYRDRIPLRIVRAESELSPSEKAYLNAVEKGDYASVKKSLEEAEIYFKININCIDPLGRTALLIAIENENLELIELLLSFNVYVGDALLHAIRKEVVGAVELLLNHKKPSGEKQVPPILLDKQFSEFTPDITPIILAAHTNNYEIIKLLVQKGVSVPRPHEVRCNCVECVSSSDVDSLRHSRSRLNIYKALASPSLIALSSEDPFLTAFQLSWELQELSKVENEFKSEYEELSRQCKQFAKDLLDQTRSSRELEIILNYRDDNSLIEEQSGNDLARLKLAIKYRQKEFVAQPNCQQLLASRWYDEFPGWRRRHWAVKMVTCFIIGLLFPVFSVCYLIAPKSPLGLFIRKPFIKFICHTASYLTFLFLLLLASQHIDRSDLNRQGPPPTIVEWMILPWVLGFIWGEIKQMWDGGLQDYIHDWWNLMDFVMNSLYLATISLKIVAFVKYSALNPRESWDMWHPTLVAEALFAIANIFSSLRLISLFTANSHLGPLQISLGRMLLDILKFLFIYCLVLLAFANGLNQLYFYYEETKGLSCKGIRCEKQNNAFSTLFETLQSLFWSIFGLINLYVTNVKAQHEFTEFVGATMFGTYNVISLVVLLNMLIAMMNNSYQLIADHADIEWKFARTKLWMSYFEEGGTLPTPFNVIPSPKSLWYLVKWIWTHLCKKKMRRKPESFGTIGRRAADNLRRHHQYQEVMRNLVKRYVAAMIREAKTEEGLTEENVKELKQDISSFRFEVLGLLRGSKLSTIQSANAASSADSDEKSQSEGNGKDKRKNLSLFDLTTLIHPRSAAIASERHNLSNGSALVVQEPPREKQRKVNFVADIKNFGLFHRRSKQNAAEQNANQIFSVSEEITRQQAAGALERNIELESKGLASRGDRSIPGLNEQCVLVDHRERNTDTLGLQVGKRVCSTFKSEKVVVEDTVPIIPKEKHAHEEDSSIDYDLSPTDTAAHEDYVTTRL
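Assay system: HEK293 stable line with TRPC4beta plus mu-opioid receptor; schedule: 45 min room-temperature Fluo4 loading, 110 s read; technique: kinetic Fluo4 calcium fluorescence; evaluation: integrated baseline-normalised fluorescence ratio, converted to per-well B score; controls: buffer (low) and maximal DAMGO (high)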
TRPC6 activator: mouse TRPC6 channel activation. Q61143. HEK293-TRPC6 membrane potential dye fluorescence; hits give high values. B-score at 10 µM. 310,000 compounds, 0.13% hits. AID 2550;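 active = B-score of the integrated fluorescence ratio above library mean plus 3 SD, and starting fluorescence ratio within library mean plus 5 SD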;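 note: higher score means more depolarization so channel activation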
TRPC6 inh: blocks the mouse TRPC6 cation channel; Q61143; HEK293-TRPC6, membrane potential dye, ACh-evoked depolarization; hits give low values; B-score at 10 µM; 310,000 compounds, 1.1% hits;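 active = B-score under library mean minus 3 SD, initial fluorescence not abnormally high, positive integrated signal ratio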;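 note: B-score derived from integrated fluorescence ratio over the kinetic read; more negative B-score means stronger inhibition of depolarization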
TRPC4 potent: allosterically enhances the mouse TRPC4 cation channel | HEK293 TRPC4beta/mu-opioid, DAMGO EC20, Fluo-4 Ca2+ flux; hits give high values | B-score at 10 µM | 310,000 compounds, 0.42% hits | AID 2227 | Q9QUQ5;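 active = B-score of calcium response area above 5 SD of library B-scores, with initial fluorescence ratio within 5 SD of library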;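 note: B-score of integrated fluorescence ratio over time as area under calcium response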
Yeast superoxide: caloric restriction mimetics inhibiting age-related superoxide in yeast; S. cerevisiae aged cells, superoxide DHE fluorescence; hits give low values; superoxide response (% of plate mean), % at 10 µM; 330,000 compounds, 0.18% hits;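 active = superoxide response under a set limit, about three screen SD below normal, cut at about 65% in these data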;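 note: yeast aged for seven days with compound at 30 °C before DHE staining; 100% = average MFI of all compound-treated wells on the plate with controls excluded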
TRPC4 inh: TRPC4 (mouse) channel inhibition | HEK293 TRPC4beta/mu-opioid, DAMGO-evoked Fluo4 calcium flux; hits give low values | B-score at 10 µM | 300,000 compounds, 0.39% hits | AID 2247;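 active = B-score over 3 SD under the library average, no early fluorescence shift, positive overall ratio signal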
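Assay system: Stable TRPC4beta/mu-opioid receptor HEK293 cells | Reagent: DAMGO in two steps, submaximal then maximal | Compound dosing: Single concentration per test compound | Signal: Fluo4 Ca2+ flux fluorescence | Evaluation: Per-well B score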
TRPC4 sel inh 2: second check of whether TRPC6 inhibitors also affect mouse TRPC4 | shares compounds with TRPC6 inh | HEK293 TRPC4/MOR, membrane potential dye fluorescence; channel activated by saturating DAMGO dose | inhibition, % at 10 µM | 920 compounds, 42% hits;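 active = compounds whose fluorescence signal differed from control wells by over 3 SD, either direction, in both duplicate plates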
TRPC4 spec: mouse TRPC4 off-target activity of TRPC6 inhibitors; shares compounds with TRPC6 inh; HEK293 TRPC4/mu-opioid, membrane potential fluorescence; activity change, negative = inhibition, % at 10 µM; 920 compounds, 61% hits;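 active = rise or fall in signal beyond 3 SD of buffer-only wells in both replicate plates, either sign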;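 note: integrated kinetic ratio of fluorescence range over baseline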
HEK293 MPD ctr 2-1: second check of TRPC6 inhibitor effects in parental HEK293 cells. signal change vs control, % at 10 µM. 920 compounds, 31% hits. shares compounds with TRPC6 inh. parental HEK293 membrane potential dye fluorescence; maximal acetylcholine challenge after compound addition;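 active = membrane potential signal moving either way by over 3 SD of the maximum-effect control, in both duplicate plates, meaning non-specific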
HEK293 MPD ctr-1: counter-screen for TRPC6 inhibitors: effect in parental HEK293 cells; AID 2780; shares compounds with TRPC6 inh; 920 compounds, 60% hits; parental HEK293 membrane potential dye fluorescence; membrane potential signal change, % at 10 µM;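 active = membrane potential signal shifting up or down by more than 3 SD of buffer-only wells, on both duplicate plates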
HEK293 MPD ctr-2: parental HEK293 nonspecific activity of TRPC6 modulators. shares compounds with TRPC6 inh. membrane potential dye fluorescence. membrane potential signal change, % at 10 µM. 2,400 compounds, 51% hits. AID 488924;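 active = membrane potential signal moves up or down beyond 5 SD from buffer-only wells, on both duplicate plates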
HEK293 MPD ctr 2-2: second counter-screen for TRPC6 modulators: effect in parental HEK293 cells | shares compounds with TRPC6 inh | AID 488926 | inhibition, % at 10 µM | membrane potential dye fluorescence; after compound, maximal acetylcholine stimulation | 2,400 compounds, 14% hits;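 active = membrane potential signal drops by more than 5 SD from the mean control signal, in both duplicate plates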;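 note: plate controls were acetylcholine ECmax control wells for no effect and buffer only wells for full effect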
TRPC4 ctr mod: mouse TRPC4 off-target activity of TRPC6 modulators; shares compounds with TRPC6 inh; HEK293 TRPC4/mu-opioid, membrane potential fluorescence; percent change from control (negative = decrease, positive = increase), % at 10 µM; 2,400 compounds, 69% hits;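 active = membrane potential signal moved up or down beyond 5 SD of buffer control wells, in both duplicate plates, actives on both sides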;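 note: plate controls were assay buffer wells for no effect and DAMGO maximal-effect wells for full effect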
TRPC4/MOR inh 2: second selectivity test of TRPC6 modulators against mouse TRPC4; shares compounds with TRPC6 inh; HEK293 TRPC4/mu-opioid, membrane potential dye fluorescence; stimulated with maximal-effect DAMGO; inhibition, % at 10 µM; 2,400 compounds, 55% hits;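 active = drop in membrane potential signal beyond 5 SD of the control wells in both duplicate plates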;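 note: TRPC4 counter screen for TRPC6 hits run under conditions tuned for TRPC6 not TRPC4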
TRPC6 block conf: confirmation of mouse TRPC6 inhibitors; 3,300 compounds, 43% hits; shares compounds with TRPC6 inh; HEK293-TRPC6, membrane potential dye, ACh-evoked depolarization; inhibition, % at 10 µM;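 active = fluorescence ratio falls more than 5 SD below the full-stimulation control mean, in both duplicate runs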;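 note: integrated fluorescence ratio of peak minus minimum over baseline after agonist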
TRPC6 act confirm: mouse TRPC6 activator confirmation; shares compounds with TRPC6 inh; 2,800 compounds, 11% hits; activation, % at 10 µM; HEK293-TRPC6 membrane potential dye fluorescence, FDSS; AID 488961;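 active = ratio signal rise beyond 5 SD above unstimulated control wells' mean, seen in both duplicate runs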;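 note: plate controls were buffer EC0 wells for no effect and acetylcholine ECmax response for full effect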
Active calls of the source: *; i = inactive; / = not tested or not shown; + = active, no number. Sampled rows, rich in hits. Any-hit rate of the full collection: about 2.3%.

SMILES | TRPC4 act | TRPC6 activator | TRPC6 inh | TRPC4 potent | Yeast superoxide | TRPC4 inh | HEK293 MPD ctr-2 | HEK293 MPD ctr 2-2 | TRPC4 ctr mod | TRPC4/MOR inh 2 | TRPC6 block conf | TRPC6 act confirm | others
CCOC(=O)C1=NN(C(=O)c2ccc(OC)cc2)C(O)(c2ccc(Cl)cc2)C1 (stereo not given) | 70* | 16.9* | i | i | 79.8 | i | 344.5%* | i | 75.5%* | i | / | 209.0%*
CCOC(=O)c1c(NC(=O)COC)sc(C)c1C | i | i | i | i | 98.2 | i | / | / | / | / | / | /
Cc1ccc(S(=O)(=O)N2CCN(C(=O)COC(=O)CSc3ccccc3)CC2)c(C)c1 | i | i | i | i | 106.6 | i | / | / | / | / | / | /
COc1ccc(-c2cc(C(F)(F)F)n3nc(C(=O)N(C)Cc4ccccc4)cc3n2)cc1OC | i | i | i | i | 118.2 | i | / | / | / | / | / | /
O=C(NC(Nc1nc2ccc([N+](=O)[O-])cc2s1)(C(F)(F)F)C(F)(F)F)c1cccnc1 | i | 15.3* | -8.17* | i | 92.5 | i | 388.5%* | 93.0%* | 92.0%* | 59.5%* | 77.0%* | 88.5%*
CCNc1nc(SCC(N)=O)nc2sc3c(c12)CCN(C)C3 | i | i | -6.62* | i | / | i | -196.5%* | i | -38.5%* | 43.0%* | 51.5%* | i
CC(=O)CCS(=O)(=O)c1ccc(NC(C)=O)cc1 | i | i | i | i | 97.9 | i | / | / | / | / | / | /
Cc1ccc(NC(=S)N(CCCN(C)C)Cc2cc3cc4c(cc3[nH]c2=O)OCO4)cc1 | i | i | i | i | 107.1 | i | / | / | / | / | / | /
CN1CCN(c2nc3c(c(=O)[nH]c(=O)n3C)n2CCCSc2nnnn2-c2ccccc2)CC1 | i | i | -6.53* | i | 93.4 | i | -212.0%* | i | -28.5%* | i | i | i
C=CCn1c2ccccc2c2nnc(SCCN3CCCCC3)nc21 | i | i | -8.64* | i | 95.8 | i | / | / | / | / | i | i | TRPC4 sel inh 2=73.0%*;TRPC4 spec=-14.4%*;HEK293 MPD ctr 2-1=i;HEK293 MPD ctr-1=-154.0%*
Cc1cc(NC(=O)C(C)SCC(=O)OCC(=O)N(Cc2ccccc2)C(C)(C)C)no1 (stereo not given) | i | i | i | i | 112.8 | i | / | / | / | / | / | /
c1ccc2c(N3CCCC3)nc(-c3ccncc3)nc2c1 | i | i | -7.25* | i | 92.6 | i | -248.0%* | i | -42.0%* | 35.0%* | 39.0%* | i
CCc1ccccc1NS(=O)(=O)c1ccc2[nH]cc(C(=O)NCc3ccco3)c(=O)c2c1 | i | i | -5* | i | 130.5 | i | i | i | i | i | i | i
O=C(COC(=O)Cc1ccsc1)Nc1cccc(F)c1 | / | / | / | / | 98.7 | / | / | / | / | / | / | /
COc1cccc(S(=O)(=O)Nc2noc3ccccc23)c1 | i | i | i | i | 99.8 | i | / | / | / | / | / | /
Cc1ncc([N+](=O)[O-])n1CC(=O)Nc1ccc(Cl)cc1 | i | i | i | i | 88.3 | i | / | / | / | / | / | /
Cc1c2c(n3c(nc4ccccc43)c1C#N)N(CCCN(C)C)CC2 | i | i | -8.35* | i | 97.4 | i | -314.5%* | 98.0%* | -56.5%* | 62.5%* | 68.0%* | i
CC(C)OCCCN1CN(S(=O)(=O)c2ccc(Cl)cc2)c2nc3ccccc3nc21 | i | i | i | i | 107.9 | i | / | / | / | / | / | /
Cc1ccc(OCC(O)Cn2c(=N)n(Cc3ccccc3)c3ccccc32)cc1 (stereo not given) | i | i | -8.1* | i | 89.7 | i | / | / | / | / | i | i | TRPC4 sel inh 2=40.5%*;TRPC4 spec=10.9%*;HEK293 MPD ctr 2-1=258.5%*;HEK293 MPD ctr-1=8.5%*
COc1ccc2c(c1)CC(N1CCN(C)CC1)c1cc(OC)ccc1S2 (stereo not given) | i | i | i | i | 84.3 | i | / | / | / | / | / | /
CCOC(=O)N1CCN(S(=O)(=O)c2ccc(OCC)c3ccccc23)CC1 | i | i | -7.84* | i | 96.8 | i | / | / | / | / | i | i | TRPC4 sel inh 2=i;TRPC4 spec=i;HEK293 MPD ctr 2-1=i;HEK293 MPD ctr-1=i
COCCCN1CN(S(=O)(=O)c2ccc(C)cc2C)c2nc3ccccc3nc21 | i | i | i | i | 109.9 | i | / | / | / | / | / | /
CCCN(CCC)c1nc(-c2ccccn2)nc2ccccc12 | i | i | -5.55* | i | 102.5 | i | i | 77.5%* | i | 67.5%* | 76.0%* | i
CSCCC(=O)N1CCC(n2nccc2NC(=O)CCCc2ccccc2)CC1 | i | i | i | i | 128.6 | i | / | / | / | / | / | /
CCCCCCc1ccc(N2C[C@H](C)[C@@H](CC(=O)NCc3ccccc3)C2=O)cc1 | i | i | i | i | 96.7 | i | / | / | / | / | / | /
Cc1ccc(C(=O)c2c3ccc(C(F)(F)F)cc3[n+]([O-])n2CCCN)cc1 | i | i | -8.1* | i | 83.8 | i | / | / | / | / | 76.2%* | i | TRPC4 sel inh 2=49.5%*;TRPC4 spec=-12.2%*;HEK293 MPD ctr 2-1=i;HEK293 MPD ctr-1=-157.5%*
CN(C)C(CNC(=O)c1ccc(S(=O)(=O)Nc2ccccc2F)cc1)c1ccccc1 (stereo not given) | i | i | i | i | 81.1 | i | / | / | / | / | / | /
